Data published in ChEMBL document CHEMBL1629618, “SOS regulation of qnrB expression” (2009).

Key:
Format in all cases: functional
Escherichia coli [1] = assay: Induction of qnrB4 gene expression in lexA- and recA- positive Escherichia coli AB1157 at 0.2 ug/ml after 30 mins by quantitative PCR method relative to control
How it was run: (§1)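 Plasmid-bearing strains grown in triplicate in LB broth at 37°C to exponential phase. At OD600 0.08 to 0.1, mitomycin C 0.2 μg/ml was added, with one culture left untreated as control. RNA was stabilised, extracted and DNase-treated, then reverse-transcribed with gene-specific reverse primers for real-time qPCR. Levels were calculated by 2−ΔΔCT relative to the unsupplemented control. Experiments repeated at least twice.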

Escherichia coli [2] = assay: Induction of qnrB4 gene expression in recA-positive lexA deficient Escherichia coli AB1157 expressing deffective lexA gene at 0.2 ug/ml after 30 mins by quantitative PCR method relative to control; how it was run: as §1
Escherichia coli [3] = assay: Induction of qnrB4 gene expression in recA-positive Escherichia coli DM49 expressing protease-resistant lexA at 0.2 ug/ml after 30 mins by quantitative PCR method relative to control; how it was run: as §1
Escherichia coli [4] = assay: Induction of qnrB1 gene expression in lexA- and recA- positive Escherichia coli J53 at 0.2 ug/ml after 30 mins by quantitative PCR method relative to control; how it was run: as §1
Escherichia coli [5] = assay: Induction of qnrB4 gene expression in lexA- and recA- positive Escherichia coli J53 at 0.2 ug/ml after 30 mins by quantitative PCR method relative to control; how it was run: as §1
Escherichia coli [6] = assay: Induction of qnrB1 gene expression in lexA- and recA- positive Escherichia coli J53 at 0.2 ug/ml after 15 mins by quantitative PCR method relative to control; how it was run: as §1
Escherichia coli [7] = assay: Induction of qnrB4 gene expression in lexA- and recA- positive Escherichia coli J53 at 0.2 ug/ml after 15 mins by quantitative PCR method relative to control; how it was run: as §1
Escherichia coli [8] = assay: Induction of qnrA1 gene expression in lexA- and recA- positive Escherichia coli J53 at 0.2 ug/ml after 30 mins by quantitative PCR method relative to control; how it was run: as §1

## CO[C@@]12[C@H](COC(N)=O)C3=C(C(=O)C(C)=C(N)C3=O)N1C[C@@H]1N[C@@H]12 [MITOMYCIN]
Escherichia coli [1]
  fold change (FC): 2
Escherichia coli [2]
  fold change (FC): 1
Escherichia coli [3]
  fold change (FC): 1
Escherichia coli [4]
  fold change (FC): 2.8
Escherichia coli [5]
  fold change (FC): 7.9
Escherichia coli [6]
  fold change (FC): 2.6
Escherichia coli [7]
  fold change (FC): 8.2
Escherichia coli [8]
  fold change (FC): 0.9
